Laboratory results taken from ChEMBL document CHEMBL5303300, “EUbOPEN Chemogenomics Library - Multiplex” (2023).
Several values for one entry are separate records, joined by “and”; a condition that tells them apart may be missing. Identical values can stand only once.

Test system: HEK-293T
Assay: Multiplex assay against HEK293T
Type: toxicity, cell-based
Conditions: human, number of replicates 2
How it was run: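 Live cells were stained at seeding with Hoechst33342, BioTracker Green Microtubule Cytoskeleton Dye, MitoTracker Red and Annexin V Alexa Fluor 680. Following compound addition, they were imaged on a CQ1 microscope at 37°C and 5% CO2 and gated by CellPathfinder machine learning into Hoechst high-intensity objects or normal cells, with normal cells split into healthy, pyknosed or fragmented nuclei and pyknosed cells into mitotic or apoptotic. Tubulin, mitochondrial-mass and membrane-permeability phenotypes are per cents of healthy-nucleus cells.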

[1] = 12 h, 1 µM, compound concentration 1 uM
[2] = 12 h, 10 µM, compound concentration 10 uM
[3] = 24 h, 1 µM, compound concentration 1 uM
[4] = 24 h, 10 µM, compound concentration 10 uM
[5] = 48 h, 1 µM, compound concentration 1 uM
[6] = 48 h, 10 µM, compound concentration 10 uM

## CS(=O)(=O)c1ccc(C(=O)Nc2cccc(COc3cc(F)c(Br)cc3CN3CC[C@H](O)C3)c2)c(Cl)c1.O=CO
[1]
  Population Apoptotic (%): 58% and 54%
  Population Pyknosed Nuclei (%): 13% and 21%
  Total Cell Count: 586 and 531
[2]
  Population Apoptotic (%): 57% and 73%
  Population Mitotic Cells (%): 42%
  Population Pyknosed Nuclei (%): 11% and 17%
  Total Cell Count: 505 and 443
[3]
  Population Apoptotic (%): 53% and 54%
  Population Mitotic Cells (%): 46%
  Population Pyknosed Nuclei (%): 11% and 10%
  Total Cell Count: 800 and 910
[4]
  Population Apoptotic (%): 65% and 73%
  Population Mitotic Cells (%): 34%
  Population Pyknosed Nuclei (%): 16% and 13%
  Total Cell Count: 426 and 549
[5]
  Population Apoptotic (%): 18% and 28%
  Population Mitotic Cells (%): 81% and 71%
  Population Pyknosed Nuclei (%): 3% and 4%
  Total Cell Count: 2227 and 1546
[6]
  Population Apoptotic (%): 61% and 60%
  Population Mitotic Cells (%): 38% and 39%
  Population Pyknosed Nuclei (%): 10% and 8%
  Total Cell Count: 595 and 738

## COC(=O)Nc1nc2c(s1)-c1c(c(-c3cccnc3)nn1-c1ccc(C3(N(C)C)CC3)cc1)CC2.Cl.Cl
[1]
  Population Apoptotic (%): 62% and 58%
  Population Fragmented Nuclei (%): 5% and 1%
  Population Healthy Nuclei (%): 82% and 89%
  Population Hoechst High Intensity Objects (%): 11% and 10%
  Population Membrane Permeable-Phenotype (%): 1%
  Population Mitochondria Different-Phenotype (%): 41% and 51%
  Population Mitotic Cells (%): 37% and 41%
  Population Normal (%): 88% and 89%
  Population Pyknosed Nuclei (%): 12% and 9%
  Population Tubulin-Different-Phenotype (%): 75% and 76%
  Total Cell Count: 359 and 348
[2]
  Population Apoptotic (%): 73% and 64%
  Population Fragmented Nuclei (%): 5%
  Population Healthy Nuclei (%): 75% and 82%
  Population Hoechst High Intensity Objects (%): 17% and 10%
  Population Membrane Permeable-Phenotype (%): 3%
  Population Mitochondria Different-Phenotype (%): 66% and 52%
  Population Mitotic Cells (%): 26% and 35%
  Population Normal (%): 82% and 89%
  Population Pyknosed Nuclei (%): 18% and 11%
  Population Tubulin-Different-Phenotype (%): 90% and 87%
  Total Cell Count: 245 and 351
[3]
  Population Apoptotic (%): 66% and 71%
  Population Fragmented Nuclei (%): 4%
  Population Healthy Nuclei (%): 81% and 82%
  Population Hoechst High Intensity Objects (%): 20% and 17%
  Population Membrane Permeable-Phenotype (%): 2% and 1%
  Population Mitochondria Different-Phenotype (%): 43% and 55%
  Population Mitotic Cells (%): 33% and 28%
  Population Normal (%): 79% and 82%
  Population Pyknosed Nuclei (%): 14% and 12%
  Population Tubulin-Different-Phenotype (%): 81% and 85%
  Total Cell Count: 313 and 342
[4]
  Population Apoptotic (%): 67% and 58%
  Population Fragmented Nuclei (%): 8% and 6%
  Population Healthy Nuclei (%): 70% and 78%
  Population Hoechst High Intensity Objects (%): 15% and 18%
  Population Membrane Permeable-Phenotype (%): 4% and 3%
  Population Mitochondria Different-Phenotype (%): 70% and 52%
  Population Mitotic Cells (%): 32% and 41%
  Population Normal (%): 85% and 81%
  Population Pyknosed Nuclei (%): 21% and 14%
  Population Tubulin-Different-Phenotype (%): 86% and 82%
  Total Cell Count: 240 and 296
[5]
  Population Apoptotic (%): 62%
  Population Fragmented Nuclei (%): 11% and 8%
  Population Healthy Nuclei (%): 81% and 80%
  Population Hoechst High Intensity Objects (%): 23% and 25%
  Population Membrane Permeable-Phenotype (%): 1%
  Population Mitochondria Different-Phenotype (%): 19% and 27%
  Population Mitotic Cells (%): 37%
  Population Normal (%): 76% and 74%
  Population Pyknosed Nuclei (%): 6% and 11%
  Population Tubulin-Different-Phenotype (%): 78% and 76%
  Total Cell Count: 490 and 355
[6]
  Population Apoptotic (%): 64% and 60%
  Population Fragmented Nuclei (%): 8% and 11%
  Population Healthy Nuclei (%): 77% and 80%
  Population Hoechst High Intensity Objects (%): 17% and 20%
  Population Membrane Permeable-Phenotype (%): 3% and 2%
  Population Mitochondria Different-Phenotype (%): 45% and 39%
  Population Mitotic Cells (%): 35% and 40%
  Population Normal (%): 82% and 79%
  Population Pyknosed Nuclei (%): 13% and 8%
  Population Tubulin-Different-Phenotype (%): 80% and 77%
  Total Cell Count: 310 and 354

## COc1ccc(CC[C@@H](OC(=O)[C@@H]2CCCCN2C(=O)[C@H](c2cc(OC)c(OC)c(OC)c2)C2CCCCC2)c2cccc(OCCN3CCOCC3)c2)cc1OC
[1]
  Population Apoptotic (%): 53% and 42%
  Population Fragmented Nuclei (%): 5% and 3%
  Population Healthy Nuclei (%): 82% and 83%
  Population Hoechst High Intensity Objects (%): 7% and 6%
  Population Membrane Permeable-Phenotype (%): 7% and 6%
  Population Mitochondria Different-Phenotype (%): 27% and 28%
  Population Mitotic Cells (%): 46% and 57%
  Population Normal (%): 92% and 93%
  Population Pyknosed Nuclei (%): 11% and 12%
  Population Tubulin-Different-Phenotype (%): 77% and 92%
  Total Cell Count: 574 and 636
[2]
  Population Apoptotic (%): 70% and 68%
  Population Fragmented Nuclei (%): 2%
  Population Healthy Nuclei (%): 85% and 83%
  Population Hoechst High Intensity Objects (%): 10% and 11%
  Population Membrane Permeable-Phenotype (%): 2%
  Population Mitochondria Different-Phenotype (%): 75% and 72%
  Population Mitotic Cells (%): 29% and 31%
  Population Normal (%): 89% and 88%
  Population Pyknosed Nuclei (%): 12% and 13%
  Population Tubulin-Different-Phenotype (%): 68% and 58%
  Total Cell Count: 560 and 485
[3]
  Population Apoptotic (%): 46% and 44%
  Population Fragmented Nuclei (%): 9% and 4%
  Population Healthy Nuclei (%): 81% and 86%
  Population Hoechst High Intensity Objects (%): 10% and 8%
  Population Membrane Permeable-Phenotype (%): 8% and 7%
  Population Mitochondria Different-Phenotype (%): 12% and 18%
  Population Mitotic Cells (%): 53% and 55%
  Population Normal (%): 89% and 91%
  Population Pyknosed Nuclei (%): 8%
  Population Tubulin-Different-Phenotype (%): 64% and 80%
  Total Cell Count: 873 and 879
[4]
  Population Apoptotic (%): 72% and 63%
  Population Fragmented Nuclei (%): 2%
  Population Healthy Nuclei (%): 82% and 81%
  Population Hoechst High Intensity Objects (%): 8% and 13%
  Population Membrane Permeable-Phenotype (%): 0%
  Population Mitochondria Different-Phenotype (%): 89% and 88%
  Population Mitotic Cells (%): 27% and 36%
  Population Normal (%): 91% and 86%
  Population Pyknosed Nuclei (%): 14% and 15%
  Population Tubulin-Different-Phenotype (%): 56% and 52%
  Total Cell Count: 512 and 487
[5]
  Population Apoptotic (%): 30% and 18%
  Population Fragmented Nuclei (%): 8% and 13%
  Population Healthy Nuclei (%): 87% and 83%
  Population Hoechst High Intensity Objects (%): 9% and 8%
  Population Membrane Permeable-Phenotype (%): 6%
  Population Mitochondria Different-Phenotype (%): 5% and 4%
  Population Mitotic Cells (%): 69% and 81%
  Population Normal (%): 90% and 91%
  Population Pyknosed Nuclei (%): 3% and 2%
  Population Tubulin-Different-Phenotype (%): 67% and 48%
  Total Cell Count: 1619 and 1643
[6]
  Population Apoptotic (%): 84% and 73%
  Population Fragmented Nuclei (%): 3% and 5%
  Population Healthy Nuclei (%): 84% and 83%
  Population Hoechst High Intensity Objects (%): 9% and 11%
  Population Membrane Permeable-Phenotype (%): 1%
  Population Mitochondria Different-Phenotype (%): 79% and 83%
  Population Mitotic Cells (%): 15% and 26%
  Population Normal (%): 90% and 88%
  Population Pyknosed Nuclei (%): 11%
  Population Tubulin-Different-Phenotype (%): 62% and 60%
  Total Cell Count: 551 and 526
